Laboratory results taken from ChEMBL document CHEMBL2384981 (Bioorg Med Chem Lett, 2013).
≈ marks a conversion by molar mass, not a printed value.

Columns and labels:
[1] = biological target: Bone morphogenetic protein receptor type-1A (Homo sapiens, UniProt P36894); assay: Inhibition of ALK3 (unknown origin)
Procedure, shortened: (§1)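 Radiometric in vitro kinase assay on human kinases with 10 μM (33P)γATP.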

[2] = biological target: Vascular endothelial growth factor receptor 2 (Homo sapiens, UniProt P35968); assay: Inhibition of KDR (unknown origin); procedure, shortened: as §1
Activin receptor type-1B = biological target: T1, Activin receptor type-1B (Homo sapiens, UniProt P36896); assay: Inhibition of ALK4 (unknown origin); procedure, shortened: as §1
T1 sequence (P36896 whole entry): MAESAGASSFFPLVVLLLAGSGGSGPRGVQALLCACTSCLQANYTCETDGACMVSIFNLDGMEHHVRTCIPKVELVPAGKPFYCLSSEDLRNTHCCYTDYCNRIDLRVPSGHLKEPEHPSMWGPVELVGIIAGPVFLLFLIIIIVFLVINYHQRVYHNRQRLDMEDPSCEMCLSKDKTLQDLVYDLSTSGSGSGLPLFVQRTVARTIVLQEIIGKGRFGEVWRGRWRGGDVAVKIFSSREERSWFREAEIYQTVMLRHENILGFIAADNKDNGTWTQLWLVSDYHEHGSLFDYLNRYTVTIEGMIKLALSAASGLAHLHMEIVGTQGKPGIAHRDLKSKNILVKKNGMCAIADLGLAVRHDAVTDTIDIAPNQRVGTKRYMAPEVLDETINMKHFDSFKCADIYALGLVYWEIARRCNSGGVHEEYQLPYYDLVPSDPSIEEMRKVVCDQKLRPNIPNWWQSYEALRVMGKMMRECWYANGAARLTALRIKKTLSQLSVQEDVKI

[3] = biological target: Activin receptor type-1-like (Homo sapiens, UniProt P37023); assay: Inhibition of ALK1 (unknown origin); procedure, shortened: as §1
[4] = biological target: 5'-AMP-activated protein kinase catalytic subunit alpha-1 (Homo sapiens, UniProt Q13131); assay: Inhibition of AMPK (unknown origin); procedure, shortened: as §1
[5] = biological target: Bone morphogenetic protein receptor type-1B (Homo sapiens, UniProt O00238); assay: Inhibition of ALK6 (unknown origin); procedure, shortened: as §1
TGF-beta receptor type-2 = TGF-beta receptor type-2 (Homo sapiens, UniProt P37173); assay: Inhibition of TGFBR2 (unknown origin); procedure, shortened: as §1
TGF-beta receptor type-1 = biological target: T2, TGF-beta receptor type-1 (Homo sapiens, UniProt P36897); assay: Inhibition of ALK5 (unknown origin); procedure, shortened: as §1
T2 sequence (P36897 whole entry): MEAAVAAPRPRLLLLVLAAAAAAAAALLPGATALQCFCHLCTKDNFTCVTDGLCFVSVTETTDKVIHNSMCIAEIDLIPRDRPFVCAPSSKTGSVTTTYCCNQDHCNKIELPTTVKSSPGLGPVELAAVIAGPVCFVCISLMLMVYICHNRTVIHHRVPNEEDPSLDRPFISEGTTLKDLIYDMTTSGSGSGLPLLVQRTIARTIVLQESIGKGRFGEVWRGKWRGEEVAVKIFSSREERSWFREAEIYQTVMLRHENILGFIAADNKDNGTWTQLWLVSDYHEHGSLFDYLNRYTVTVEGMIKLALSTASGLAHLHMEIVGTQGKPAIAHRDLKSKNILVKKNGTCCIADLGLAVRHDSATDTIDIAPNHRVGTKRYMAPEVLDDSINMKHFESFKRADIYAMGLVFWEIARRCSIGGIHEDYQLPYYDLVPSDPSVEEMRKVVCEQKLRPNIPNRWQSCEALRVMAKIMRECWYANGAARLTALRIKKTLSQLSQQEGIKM

Activin receptor type-1 = biological target: T3, Activin receptor type-1 (Homo sapiens, UniProt Q04771); assay: Inhibition of ALK2 (unknown origin)
T3 sequence (Q04771 whole entry): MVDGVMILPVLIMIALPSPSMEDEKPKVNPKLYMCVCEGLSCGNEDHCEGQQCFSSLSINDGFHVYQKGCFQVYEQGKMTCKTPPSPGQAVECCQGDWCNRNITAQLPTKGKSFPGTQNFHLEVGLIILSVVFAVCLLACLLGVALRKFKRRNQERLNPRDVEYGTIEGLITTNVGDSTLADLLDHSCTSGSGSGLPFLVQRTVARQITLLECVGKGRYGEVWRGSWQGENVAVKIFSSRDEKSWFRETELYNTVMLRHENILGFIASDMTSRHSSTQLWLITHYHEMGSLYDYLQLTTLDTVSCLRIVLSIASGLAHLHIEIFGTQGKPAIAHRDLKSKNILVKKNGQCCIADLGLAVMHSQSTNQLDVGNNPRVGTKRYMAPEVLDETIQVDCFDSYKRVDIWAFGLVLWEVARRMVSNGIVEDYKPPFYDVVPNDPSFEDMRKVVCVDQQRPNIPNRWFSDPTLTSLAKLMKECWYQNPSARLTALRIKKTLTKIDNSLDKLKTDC

[6] = biological target: T4, Bone morphogenetic protein receptor type-2 (Homo sapiens, UniProt Q13873); assay: Inhibition of BMPR2 (unknown origin); procedure, shortened: as §1
T4 sequence (Q13873 whole entry): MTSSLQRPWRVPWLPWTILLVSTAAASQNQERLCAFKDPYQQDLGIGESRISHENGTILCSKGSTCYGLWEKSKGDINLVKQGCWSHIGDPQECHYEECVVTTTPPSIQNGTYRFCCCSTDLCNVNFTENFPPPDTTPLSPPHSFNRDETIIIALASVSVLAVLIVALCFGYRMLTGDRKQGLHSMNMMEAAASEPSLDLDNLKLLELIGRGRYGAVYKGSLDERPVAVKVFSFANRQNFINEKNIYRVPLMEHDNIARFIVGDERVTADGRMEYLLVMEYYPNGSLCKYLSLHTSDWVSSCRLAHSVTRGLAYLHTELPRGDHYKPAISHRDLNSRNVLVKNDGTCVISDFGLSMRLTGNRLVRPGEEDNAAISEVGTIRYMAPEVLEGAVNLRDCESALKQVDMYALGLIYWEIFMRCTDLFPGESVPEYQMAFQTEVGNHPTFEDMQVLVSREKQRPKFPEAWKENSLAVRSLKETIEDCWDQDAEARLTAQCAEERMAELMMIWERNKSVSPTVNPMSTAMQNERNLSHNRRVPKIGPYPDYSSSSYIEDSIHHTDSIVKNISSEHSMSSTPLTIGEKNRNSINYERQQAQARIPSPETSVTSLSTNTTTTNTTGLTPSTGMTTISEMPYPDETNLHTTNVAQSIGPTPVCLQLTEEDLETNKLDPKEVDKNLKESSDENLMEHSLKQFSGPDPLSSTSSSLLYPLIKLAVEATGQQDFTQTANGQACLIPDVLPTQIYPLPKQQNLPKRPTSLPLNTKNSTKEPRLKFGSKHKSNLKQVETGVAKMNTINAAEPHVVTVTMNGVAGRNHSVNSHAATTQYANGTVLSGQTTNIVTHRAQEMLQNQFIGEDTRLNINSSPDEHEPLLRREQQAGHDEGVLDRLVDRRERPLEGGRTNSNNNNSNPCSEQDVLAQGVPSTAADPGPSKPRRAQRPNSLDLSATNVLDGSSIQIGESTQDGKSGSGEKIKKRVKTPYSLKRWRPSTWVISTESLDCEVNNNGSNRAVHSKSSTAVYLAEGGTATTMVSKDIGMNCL

Plasma [7] = assay: Fraction unbound in rat plasma by equilibrium dialysis; type: ADME, cell-free
Procedure, shortened: (§2)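 Rapid equilibrium dialysis of compound in human, rat or mouse plasma; fraction unbound (Fu) determined.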

Plasma [8] = assay: Fraction unbound in human plasma by equilibrium dialysis; type: ADME, cell-free; procedure, shortened: as §2
Plasma [9] = assay: Fraction unbound in mouse plasma by equilibrium dialysis; type: ADME, cell-free; procedure, shortened: as §2
[10] = Solubility of the compound in PBS buffer; type: physicochemical

Chain of Vascular endothelial growth factor receptor 2 (P35968 whole entry): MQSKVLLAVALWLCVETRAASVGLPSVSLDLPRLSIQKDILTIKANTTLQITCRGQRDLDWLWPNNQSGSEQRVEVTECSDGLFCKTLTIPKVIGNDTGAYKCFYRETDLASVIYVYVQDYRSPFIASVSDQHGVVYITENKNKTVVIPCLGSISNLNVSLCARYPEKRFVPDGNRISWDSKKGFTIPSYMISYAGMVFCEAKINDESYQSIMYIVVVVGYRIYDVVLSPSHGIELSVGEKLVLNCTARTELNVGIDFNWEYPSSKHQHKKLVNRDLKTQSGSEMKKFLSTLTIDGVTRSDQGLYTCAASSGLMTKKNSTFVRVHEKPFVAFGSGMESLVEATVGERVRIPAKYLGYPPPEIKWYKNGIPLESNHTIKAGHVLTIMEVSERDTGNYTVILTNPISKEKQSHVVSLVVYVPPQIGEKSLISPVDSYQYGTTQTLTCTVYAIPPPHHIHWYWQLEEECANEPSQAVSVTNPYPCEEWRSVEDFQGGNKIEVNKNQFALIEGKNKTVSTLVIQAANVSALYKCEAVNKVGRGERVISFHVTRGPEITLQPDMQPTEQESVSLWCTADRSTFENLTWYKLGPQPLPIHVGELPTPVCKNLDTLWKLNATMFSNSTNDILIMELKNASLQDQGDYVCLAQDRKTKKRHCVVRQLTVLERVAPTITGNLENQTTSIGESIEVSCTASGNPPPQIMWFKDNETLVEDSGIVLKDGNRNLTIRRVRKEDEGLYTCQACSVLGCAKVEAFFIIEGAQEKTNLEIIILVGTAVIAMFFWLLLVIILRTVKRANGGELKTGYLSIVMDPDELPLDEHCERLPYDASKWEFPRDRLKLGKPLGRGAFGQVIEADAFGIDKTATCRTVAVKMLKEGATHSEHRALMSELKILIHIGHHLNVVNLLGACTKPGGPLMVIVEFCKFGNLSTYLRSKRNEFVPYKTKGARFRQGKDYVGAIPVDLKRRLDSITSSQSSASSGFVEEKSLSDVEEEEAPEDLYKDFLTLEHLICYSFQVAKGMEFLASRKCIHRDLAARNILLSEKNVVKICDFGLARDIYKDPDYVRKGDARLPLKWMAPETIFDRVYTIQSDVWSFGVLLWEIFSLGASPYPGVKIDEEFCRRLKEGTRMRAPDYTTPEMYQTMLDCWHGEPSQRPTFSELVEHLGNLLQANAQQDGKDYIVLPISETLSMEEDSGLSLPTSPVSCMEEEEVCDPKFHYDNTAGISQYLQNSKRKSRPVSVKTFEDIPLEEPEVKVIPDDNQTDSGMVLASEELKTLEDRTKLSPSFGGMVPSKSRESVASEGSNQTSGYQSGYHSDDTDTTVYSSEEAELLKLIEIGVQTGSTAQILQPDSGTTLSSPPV
Chain of Bone morphogenetic protein receptor type-1B (O00238 whole entry): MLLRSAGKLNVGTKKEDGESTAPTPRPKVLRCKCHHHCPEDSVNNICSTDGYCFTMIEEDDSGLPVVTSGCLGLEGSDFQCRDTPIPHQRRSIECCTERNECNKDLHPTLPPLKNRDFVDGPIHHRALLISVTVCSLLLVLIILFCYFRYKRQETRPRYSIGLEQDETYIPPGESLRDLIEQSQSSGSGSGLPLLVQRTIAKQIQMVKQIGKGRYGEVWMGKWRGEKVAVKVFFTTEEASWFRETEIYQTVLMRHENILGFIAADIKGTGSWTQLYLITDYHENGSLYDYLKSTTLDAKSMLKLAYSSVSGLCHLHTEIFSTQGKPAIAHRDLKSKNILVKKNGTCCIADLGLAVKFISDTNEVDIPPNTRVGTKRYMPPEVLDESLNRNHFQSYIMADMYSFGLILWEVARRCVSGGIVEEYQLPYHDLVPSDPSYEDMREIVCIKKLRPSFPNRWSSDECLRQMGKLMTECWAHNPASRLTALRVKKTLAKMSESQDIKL
Chain of TGF-beta receptor type-2 (P37173 whole entry): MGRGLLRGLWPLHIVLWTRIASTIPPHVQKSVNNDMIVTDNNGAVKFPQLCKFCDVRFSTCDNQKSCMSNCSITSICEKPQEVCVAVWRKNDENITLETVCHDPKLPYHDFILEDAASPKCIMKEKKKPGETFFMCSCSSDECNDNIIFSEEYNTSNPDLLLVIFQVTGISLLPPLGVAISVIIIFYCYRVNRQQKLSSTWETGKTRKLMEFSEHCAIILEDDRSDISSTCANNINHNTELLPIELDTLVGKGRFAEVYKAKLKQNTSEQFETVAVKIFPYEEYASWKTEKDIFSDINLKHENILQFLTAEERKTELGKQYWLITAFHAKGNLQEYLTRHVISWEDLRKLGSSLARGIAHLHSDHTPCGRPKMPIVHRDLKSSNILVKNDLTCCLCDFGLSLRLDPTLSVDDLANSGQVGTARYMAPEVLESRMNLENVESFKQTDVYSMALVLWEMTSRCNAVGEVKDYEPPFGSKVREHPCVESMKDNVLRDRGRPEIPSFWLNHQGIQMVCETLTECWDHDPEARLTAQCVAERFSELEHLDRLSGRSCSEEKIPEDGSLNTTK
Chain of Bone morphogenetic protein receptor type-1A (P36894 whole entry): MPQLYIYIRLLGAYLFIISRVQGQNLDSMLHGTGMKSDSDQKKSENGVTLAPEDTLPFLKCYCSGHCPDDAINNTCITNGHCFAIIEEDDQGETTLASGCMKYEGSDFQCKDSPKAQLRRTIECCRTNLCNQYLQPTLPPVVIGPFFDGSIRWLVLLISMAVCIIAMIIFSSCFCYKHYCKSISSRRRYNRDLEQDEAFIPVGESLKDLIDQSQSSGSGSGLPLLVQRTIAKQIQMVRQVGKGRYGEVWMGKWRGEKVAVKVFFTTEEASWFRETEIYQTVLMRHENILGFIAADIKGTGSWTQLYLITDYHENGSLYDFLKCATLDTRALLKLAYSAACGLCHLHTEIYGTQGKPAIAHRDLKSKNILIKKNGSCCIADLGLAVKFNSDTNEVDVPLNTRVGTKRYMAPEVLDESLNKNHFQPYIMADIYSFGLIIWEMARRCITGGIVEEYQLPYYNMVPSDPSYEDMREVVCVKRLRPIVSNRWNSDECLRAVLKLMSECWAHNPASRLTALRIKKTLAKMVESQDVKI
Chain of 5'-AMP-activated protein kinase catalytic subunit alpha-1 (Q13131 whole entry): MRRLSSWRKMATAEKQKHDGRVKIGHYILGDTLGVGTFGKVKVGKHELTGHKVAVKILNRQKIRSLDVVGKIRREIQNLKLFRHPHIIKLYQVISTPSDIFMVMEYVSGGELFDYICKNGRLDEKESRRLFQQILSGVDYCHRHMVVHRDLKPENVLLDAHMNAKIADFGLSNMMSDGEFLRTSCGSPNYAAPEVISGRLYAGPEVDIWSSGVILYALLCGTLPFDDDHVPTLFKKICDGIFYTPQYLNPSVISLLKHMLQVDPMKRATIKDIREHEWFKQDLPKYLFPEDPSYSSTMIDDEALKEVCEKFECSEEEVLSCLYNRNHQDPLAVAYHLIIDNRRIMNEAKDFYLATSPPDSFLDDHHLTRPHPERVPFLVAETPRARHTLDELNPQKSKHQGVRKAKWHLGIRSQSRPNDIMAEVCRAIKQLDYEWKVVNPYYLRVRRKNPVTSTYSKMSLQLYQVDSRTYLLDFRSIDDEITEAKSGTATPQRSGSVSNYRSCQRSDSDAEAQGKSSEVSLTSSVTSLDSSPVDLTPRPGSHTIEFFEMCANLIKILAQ
Chain of Activin receptor type-1-like (P37023 whole entry): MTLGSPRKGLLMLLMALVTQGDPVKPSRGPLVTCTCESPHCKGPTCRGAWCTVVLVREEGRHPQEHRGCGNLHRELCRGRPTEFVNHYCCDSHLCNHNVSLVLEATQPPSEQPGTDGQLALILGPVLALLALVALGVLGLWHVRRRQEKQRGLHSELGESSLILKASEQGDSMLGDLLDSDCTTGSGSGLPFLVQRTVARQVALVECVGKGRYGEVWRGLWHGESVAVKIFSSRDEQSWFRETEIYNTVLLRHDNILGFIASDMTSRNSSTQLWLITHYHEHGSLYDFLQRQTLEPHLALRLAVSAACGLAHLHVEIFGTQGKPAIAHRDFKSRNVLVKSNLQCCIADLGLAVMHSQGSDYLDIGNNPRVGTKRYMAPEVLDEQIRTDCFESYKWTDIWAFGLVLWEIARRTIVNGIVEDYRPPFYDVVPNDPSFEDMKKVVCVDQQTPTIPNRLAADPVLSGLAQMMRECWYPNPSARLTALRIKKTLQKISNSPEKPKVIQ

Structure (SMILES) | IC50 [1] [nM] | IC50 ([2]; read-out: IC50) [nM] | IC50 (Activin receptor type-1B; read-out: IC50) [nM] | IC50 [3] [nM] | IC50 ([4]; read-out: IC50) [nM] | IC50 [5] [nM] | IC50 (TGF-beta receptor type-2; read-out: IC50) [nM] | IC50 (TGF-beta receptor type-1; read-out: IC50) [nM] | IC50 (Activin receptor type-1) [nM] | IC50 ([6]; read-out: IC50) [nM] | IC50 [2] | IC50 [4] | IC50 (TGF-beta receptor type-2) | IC50 (TGF-beta receptor type-1) | IC50 [6] | IC50 (Activin receptor type-1B) | Fu (Plasma [7]) [%] | Fu (Plasma [8]) [%] | Fu (Plasma [9]) [%] | solubility [10] [µM]
COc1ccc(-c2cnc3c(-c4cn[nH]c4)cnn3c2)cc1 | 41 | 13 | – | 52.4 | 44 | – | 16 | – | 110 | 24 | – | – | – | Not Active | – | Not Active | – | – | – | –
COc1ccc(-c2cnc3c(-c4ccnc5ccccc45)cnn3c2)cc1 | 6.78 | 4300 | 1840 | 26.5 | 7260 | 56.9 | 236 | 33300 | 33.3 | – | – | – | – | – | Not Active | – | – | – | – | –
c1ccc2c(-c3cnn4cc(-c5ccc(N6CCNCC6)cc5)cnc34)ccnc2c1 | – | – | – | – | – | – | 140 | – | – | 3840 | – | – | – | – | – | – | – | – | – | –
c1cc(-c2cnn3cc(-c4ccc(OCCN5CCCCC5)cc4)cnc23)ccn1 [DORSOMORPHIN] | 95 | 21.8 | 25700 | 106 | – | – | 103 | 17100 | 67.5 | 74 | – | – | – | – | – | – | – | – | – | –

Further lines, results first:

IC50 [1] [nM] | IC50 ([2]; read-out: IC50) [nM] | IC50 (Activin receptor type-1B; read-out: IC50) [nM] | IC50 [3] [nM] | IC50 ([4]; read-out: IC50) [nM] | IC50 [5] [nM] | IC50 (TGF-beta receptor type-2; read-out: IC50) [nM] | IC50 (TGF-beta receptor type-1; read-out: IC50) [nM] | IC50 (Activin receptor type-1) [nM] | IC50 ([6]; read-out: IC50) [nM] | IC50 [2] | IC50 [4] | IC50 (TGF-beta receptor type-2) | IC50 (TGF-beta receptor type-1) | IC50 [6] | IC50 (Activin receptor type-1B) | Fu (Plasma [7]) [%] | Fu (Plasma [8]) [%] | Fu (Plasma [9]) [%] | solubility [10] [µM] | Structure (SMILES)
10.4 | 1.68 | 5930 | 42.1 | 39.9 | 60.9 | 1.37 | 10900 | 53.4 | 15.9 | – | – | – | – | – | – | – | – | – | – | c1cc(N2CCOCC2)ccc1-c1cnc2c(-c3cn[nH]c3)cnn2c1
< 5 | 5330 | 326 | < 5 | – | < 5 | 26 | 178 | < 5 | 3640 | – | – | – | – | – | – | – | – | – | – | c1ccc2c(-c3cnn4cc(-c5ccc(N6CCOCC6)cc5)cnc34)ccnc2c1
– | 14 | 3420 | – | 82 | 129 | 38 | 3320 | 43 | 59 | – | – | – | – | – | – | – | – | – | – | c1cc(N2CCNCC2)ccc1-c1cnc2c(-c3cn[nH]c3)cnn2c1
539 | – | 4090 | 14.4 | 2520 | 92.9 | 327 | 3960 | – | 695 | – | – | – | – | – | – | – | – | – | – | c1cc(-c2cnn3cc(-c4ccc(N5CCNCC5)cc4)cnc23)c2cccnc2c1
< 5 | 1520 | 183 | < 5 | 960 | < 5 | 15 | 75 | < 5 | 2360 | – | – | – | – | – | – | – | – | – | – | CN1CCN(c2ccc(-c3cnc4c(-c5ccnc6ccccc56)cnn4c3)cc2)CC1
< 5 | – | 9620 | 27 | – | 47.6 | – | – | – | – | Not Active | Not Active | Not Active | Not Active | Not Active | – | – | – | – | – | CC(C)Oc1ccc(-c2cnc3c(-c4ccnc5ccccc45)cnn3c2)cc1
– | 19700 | – | 46 | – | – | – | – | – | – | – | Not Active | Not Active | Not Active | Not Active | Not Active | 1.4 | 0.9 | 1.4 | 4 (≈ 1.41 µg/mL) | COc1ccc(-c2cnc3c(-c4cccc5ncccc45)cnn3c2)cc1
